# High-throughput results (PubChem)
# Shown are actives, neighbours in structure and some others; about 4.1% of the full set was active somewhere.
# NF-kB expr up: compounds increasing NF-kB expression in human neuronal cells; NF-kB reporter expression; stronger effect = higher value; fold change at 12.5 µM; 190,000 compounds, 1.6% hits; AID 1239; in the data active means fold change above about 3.3
# STAT1 activator: increases IFN-gamma driven STAT1 reporter signal; NIH 3T3 STAT1-luciferase reporter, luminescence; 100% = IFN-gamma alone, no compound; 200,000 compounds, 2.6% hits; AID 932; activation (% of control), % at 5.5 µM;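 active means activation above the screen-wide mean activation plus 3 SD, cut at about 130% in these data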;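 further: raw ratio to IFN-gamma control signal so 100% means no change and 0% no light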
# FLuc act counter: firefly luciferase counter-screen for stimulation assays; P08659; ATPlite luciferase biochemical, luminescence, 10 min; 0 = ATP-free wells, 1 = DMSO control; activation factor at 10 µM; 200,000 tested, under 10 active; AID 1027;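 active means luciferase activation factor, scaled between plate controls, of at least 2 with compound at 10 µM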
# Target sequence (P08659 whole entry, looked up): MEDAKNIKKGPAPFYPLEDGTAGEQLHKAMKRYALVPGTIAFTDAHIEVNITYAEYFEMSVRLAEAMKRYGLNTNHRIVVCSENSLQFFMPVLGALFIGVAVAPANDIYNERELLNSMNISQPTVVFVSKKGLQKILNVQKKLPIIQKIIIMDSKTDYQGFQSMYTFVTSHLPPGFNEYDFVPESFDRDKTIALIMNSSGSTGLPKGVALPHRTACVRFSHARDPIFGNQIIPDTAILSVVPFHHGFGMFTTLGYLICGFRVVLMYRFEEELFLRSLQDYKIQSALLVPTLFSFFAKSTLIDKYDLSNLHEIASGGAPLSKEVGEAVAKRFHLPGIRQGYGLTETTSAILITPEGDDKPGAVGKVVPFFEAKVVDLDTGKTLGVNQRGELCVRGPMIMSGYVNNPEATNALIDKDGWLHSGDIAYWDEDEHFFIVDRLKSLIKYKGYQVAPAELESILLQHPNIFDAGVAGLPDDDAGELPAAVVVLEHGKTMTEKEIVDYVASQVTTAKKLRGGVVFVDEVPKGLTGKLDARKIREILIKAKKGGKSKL
#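 Material: Luciferase/luciferin reagent mix | Doses: Test compounds dosed from 2 mM stocks in 100% DMSO | Timing: 10 min incubation after luciferase reagent addition, room temperature | Measured by: Luminescence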
# FLuc inh counter: counter-screen for luciferase assay inhibitors: firefly luciferase inhibition | ATPLite firefly luciferase biochemical luminescence, 10 min | 200,000 compounds, 1.5% hits | inhibition, % at 10 µM | AID 1006;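 active means inhibition above about 50% when tested at 10 µM, limit read from the data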
# APP 5'UTR act: APP 5'UTR luciferase reporter activation | SH-SY5Y APP 5'UTR luciferase reporter, luminescence; zero percent = DMSO vehicle wells | activation, % at 2 µM | 190,000 compounds, 1% hits | AID 1276;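 active means activation above a set limit, based on mean plus 3 SD of controls, cut at about 140% in these data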
# The depositor's hits bear a star; . = no result shown.
SMILES,NF-kB expr up,STAT1 activator,FLuc act counter,FLuc inh counter,APP 5'UTR act
COc1cccc(NC(=O)c2csc3c2CCCC3)c1,1,144.9*,0.8,21.6,75.0
CCOc1ccc(C(=O)NC2=NCCS2)cc1,2.66,138.9*,0.5,51.8*,92.2
O=C(/C=C/c1cccs1)c1ccc(NC(=O)c2cccc(Br)c2)cc1,1.19,100.5,1,-1.6,18.1
CCOC(=O)CSc1nc2ccsc2c(=O)[nH]1,0.96,96.8,1,-2.8,8.7
Cc1ccc(C(=O)NCCc2csc(-c3cccnc3)n2)cc1,1.07,100.8,0.3,68.3*,18.2
CCC(C(=O)OCC(=O)Nc1ccc(C(N)=O)cc1)c1ccccc1 (stereo not drawn),0.98,100.0,1.1,-6.7,-5.2
COC(=O)c1ccc(CO/N=C2\CCCc3nonc32)cc1,1.2,138.9*,1,-2.1,17.0
O=C(Nc1ccc2c(c1)OCCO2)c1cc2ccccc2o1,9.25*,82.2,0.1,92.1*,224.9*
CCOc1ccc2nc(NC(=O)c3cnc(C)cn3)sc2c1,1.22,111.9,0.8,15.2,12.4
COc1ccc2[nH]c(-c3cccc(F)c3)cc(=O)c2c1,5.46*,127.5,0.7,25.4,-92.9
COC(=O)c1ccc(NC(=O)Cc2ccccc2)cc1,2.1,132.0*,0.8,17.9,38.0
CC(=O)OCC(=O)Nc1ccc(SC(F)F)cc1,1.07,103.8,0.7,27.4,51.5
CCOc1ccc(/C=C/C(=O)C(C(N)=O)=C2SCCS2)cc1,1.92,104.1,0.4,58.0*,29.8
C=CCN=C1NN=C(c2cc(C)n(CCOC)c2C)CS1,0.2,77.7,0.1,89.0*,1.9
CN1C(=O)CS/C1=N\NC(=O)COc1cccc2cccnc12,1,98.9,1,0.1,-3.2
CC(=O)Nc1cccc(/C(C)=N\NC(=O)c2ccc(Cn3nc([N+](=O)[O-])c(Cl)c3C)o2)c1,0.8,100.7,1.1,-7.0,10.3
CC1CCc2nc(NC(=O)CN3CCN(Cc4ccc5c(c4)OCO5)CC3)sc2C1 (stereo not drawn),0.71,102.2,1.1,-5.7,9.9
C/C=C(\CS(=O)(=O)c1ccccc1)S(=O)(=O)c1ccccc1,1.24,86.5,1.1,-5.8,-0.1
COc1cccc(/C=C2\SC(=S)N(c3cccnc3)C2=O)c1OC,1.44,102.2,0.3,66.9*,16.7
CCOc1ccc(NC(=S)Nc2cc(OC)c(Cl)cc2OC)cc1,1.04,94.0,1,-3.4,-4.3
N/C(=N\OCc1ccccc1)c1nonc1N,1.78,129.2*,1,2.2,63.2
Cc1ccc(CN2CCN(CC(C)C)C(CCO)C2)s1 (stereo not drawn),2.57,134.9*,1,2.4,75.9
c1ccc(-c2noc(C34CC5CC(CC(C5)C3)C4)n2)nc1,2.34,131.9*,0.6,37.3,61.8
Cc1ccc(-c2cc(C(=O)NCc3ccccn3)c3ccccc3n2)cc1,0.63,111.4,0.6,37.9,-10.0
COC(=O)c1ccc(NC(=O)C(=O)c2cccn2C)cc1,8.43*,55.9,0.2,83.5*,1.2
SMILES,NF-kB expr up,STAT1 activator,FLuc act counter,FLuc inh counter,APP 5'UTR act
CCn1c(-c2ccc(F)cc2)cnc1SCC(=O)N1CCCCC1C (stereo not drawn),2.88,132.0*,0.9,5.7,69.3
CCNC(=S)Nc1ccc(N2CCCCC2)cc1,1.06,115.5,1,1.5,44.9
CCN(CC)S(=O)(=O)c1ccc(OC)c(NC(=S)Nc2cccc(C)c2C)c1,1.03,99.7,1.1,-7.0,8.0
O=C(C1=C(O)C(=O)N(CCc2ccccc2)C1c1cccs1)c1ccco1 (stereo not drawn),0.95,103.5,1,-4.1,3.6
CCNC(=S)N/N=C/c1sc(N2CCCCC2)nc1-c1cccs1,1.12,118.6,0.4,61.9*,15.7
CN(CCO)c1cnccn1,1.51,107.9,1,-3.4,81.5
CCCC(=O)NCCCc1nc2ccccc2n1C(C)C,1.07,95.3,1.1,-8.0,3.2
COc1cc(-c2nc3ccc(N4CCN(C)CC4)cc3[nH]2)cc(OC)c1OC,1.08,79.5,0.9,14.8,18.3
COc1ccc(-c2nc(C#N)c(NCc3ccco3)o2)cc1,3.56*,105.8,0.9,8.0,70.2
Nc1ccc2oc(-c3ccc4nc[nH]c4c3)nc2c1,1.34,131.8*,0.2,83.2*,10.9
CCOc1ccc(NC(=O)CN2C(=O)CSC(C)C2=O)cc1 (stereo not drawn),1.15,130.9*,0.6,38.7,9.4
CCOC(=O)NC(=O)COC(=O)CCCSc1nc2ccccc2s1,0.93,93.5,1,0.3,3.4
O=C(O)C1CCN(C(=O)CSc2nc3ccccc3s2)CC1,0.86,97.0,1,-2.0,17.8
O=C(Nc1ccc2sccc2c1)c1cccc(N2C(=O)CCC2=O)c1,1.95,139.9*,0.8,20.1,12.8
CC1CN(C2CCN(C(=O)c3ccccc3)CC2)CC(C)O1 (stereo not drawn),1.13,97.1,1,-3.6,-11.9
Cc1cc(N/N=C\c2ccccc2)nc(-c2ccccc2O)n1,1.23,111.6,0.4,64.7*,21.4
Cc1ccnc(NC(c2ccccn2)c2c(C)[nH]c3ccccc23)c1 (stereo not drawn),1.1,97.0,1.1,-5.8,12.8
O=C(/C=C/c1ccc(Cl)c(Cl)c1)NC1=NCCS1,1.56,134.4*,1,3.2,25.1
Cn1c(N)c(C(=O)COC(=O)C2(c3cccc(F)c3)CCCC2)c(=O)n(C)c1=O,0.7,97.1,1,-2.2,8.5
O=c1ccc2c(o1)/C(=C/C=C(Cl)Cl)CCC2,1.02,99.8,1,-4.6,0.6
CN(C)c1nc(-c2ccc([N+](=O)[O-])cc2)cs1,2.02,120.3,1,-1.8,54.6
O=[N+]([O-])c1cccc(-n2nnnc2CN2CCCC2)c1,1.02,105.6,1.1,-5.4,19.0
Cc1cc(N/N=C/c2ccc(O)cc2O)nc(-c2ccccc2O)n1,0.69,121.0,0.4,64.5*,-56.2
CN(Cc1cccs1)C(=O)CCCc1c[nH]c2ccccc12,1.04,129.5*,0.9,5.2,57.9
COc1ccc(-c2nc3ccccc3nc2-c2ccccc2)cc1,0.87,95.8,1,-4.5,7.0
SMILES,NF-kB expr up,STAT1 activator,FLuc act counter,FLuc inh counter,APP 5'UTR act
Cc1nc2cc(NCc3nc4ccccc4n3Cc3ccccc3)ccc2n1C,0.55,135.1*,0.1,86.6*,131.3
Cc1ccc(-n2nnnc2CN2CCCCC2)cc1,.,96.0,1,-4.4,-3.8
CC(=O)NC(=S)Nc1ccc2oc(-c3cc(F)c(F)cc3Cl)nc2c1,2.36,114.9,1,-1.7,170.2*
CN(Cc1ccsc1)C(=O)CCc1nnc(CCCc2ccccc2)o1,2.7,133.3*,1,-2.9,43.8
CC(C)Cc1nnc(NC(=O)Nc2ccccc2)s1,2.6,146.6*,1,4.2,76.7
COc1ccc(-n2nc3cc(C)c(NC(=O)C(C)C)cc3n2)cc1,1.12,139.2*,0.8,19.4,83.0
COc1cccc(-c2nc(-c3ccccn3)no2)c1,0.93,45.7,0.1,93.0*,35.3
O=C1CCCCC1Sc1nnc(-c2ccc3c(c2)OCO3)o1 (stereo not drawn),1.13,18.3,0.1,88.9*,177.6*
CC1CCCC(NC(=S)NC(=O)c2ccccc2Br)C1C (stereo not drawn),1.37,113.2,1,-2.2,2.2
